Most compounds without a hit are left out; they make up all but 3.5% or so of the library.
ERAP1 inh – blocks human ERAP1 aminopeptidase activity | Q9NZ08 | inhibition, % at 10.7 µM | AID 652197 | 0.15% of 340,000 active | recombinant ERAP1, Leu-AMC fluorescence, 60 min;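 active means mean replicate inhibition of at least 30%, or all replicates individually reaching that 30% level; inactive means mean below 30% and not every replicate reaching it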;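 further: 0% = neutral control wells and 100% = L-leucinethiol positive control wells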
Target sequence (Q9NZ08 whole entry, looked up): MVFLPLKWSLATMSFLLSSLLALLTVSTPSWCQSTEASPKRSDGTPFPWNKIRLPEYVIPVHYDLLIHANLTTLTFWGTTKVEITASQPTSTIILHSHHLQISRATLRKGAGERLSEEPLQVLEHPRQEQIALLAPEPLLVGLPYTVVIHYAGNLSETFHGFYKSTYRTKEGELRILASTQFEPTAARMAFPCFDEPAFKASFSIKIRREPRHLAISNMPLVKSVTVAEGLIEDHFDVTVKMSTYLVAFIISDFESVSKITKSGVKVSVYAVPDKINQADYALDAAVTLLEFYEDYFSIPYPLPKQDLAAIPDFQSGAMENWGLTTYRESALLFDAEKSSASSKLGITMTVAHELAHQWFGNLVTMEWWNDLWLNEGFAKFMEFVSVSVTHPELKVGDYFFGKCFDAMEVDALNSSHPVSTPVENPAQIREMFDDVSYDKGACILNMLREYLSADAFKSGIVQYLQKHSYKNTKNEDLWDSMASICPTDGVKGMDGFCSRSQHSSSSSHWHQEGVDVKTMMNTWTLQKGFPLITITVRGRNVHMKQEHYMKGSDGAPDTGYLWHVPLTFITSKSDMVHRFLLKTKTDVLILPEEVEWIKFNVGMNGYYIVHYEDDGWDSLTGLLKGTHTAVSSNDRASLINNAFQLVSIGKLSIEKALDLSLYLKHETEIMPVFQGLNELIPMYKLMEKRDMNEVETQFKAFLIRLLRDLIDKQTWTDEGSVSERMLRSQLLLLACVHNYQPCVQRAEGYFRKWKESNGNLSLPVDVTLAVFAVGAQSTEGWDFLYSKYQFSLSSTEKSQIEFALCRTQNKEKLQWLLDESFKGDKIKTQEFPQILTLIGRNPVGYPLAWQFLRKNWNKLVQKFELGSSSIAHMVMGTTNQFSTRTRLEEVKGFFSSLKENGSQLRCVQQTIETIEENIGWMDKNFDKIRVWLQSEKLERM
Cneo AK release – Cryptococcus neoformans lysis via adenylate kinase release; lysis activity, % at 15 µM; C. neoformans lysis, adenylate kinase release luminescence, 4 h; normalised: neutral wells 0, clomiphene wells 100; 0.2% of 360,000 active;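 active means mean lysis activity across replicates of at least 80%, whatever share of replicates individually reach that level; inactive means mean lysis activity below 80%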
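Test system: log-phase Cryptococcus neoformans yeast cells. Input: 5 × 10^6 yeast cells/mL. Medium: fresh YPD growth medium. Doses: single dose. Incubation: static 4 h at 37 °C with compound, 1 h detection. Measured by: luminescent adenylate kinase detection reagent. Read-out: signal increase indicating cell lysis. Benchmarks: Clomiphene.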
HIV Env fusion – blocks HIV Env-driven cell-cell fusion | HeLa-JRFL Env/CEM21 cell fusion, luciferase | inhibition, % at 12.3 µM | 1.1% of 360,000 active | AID 651610;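 active means mean replicate inhibition score of at least 50 and every replicate individually at or above 50; inconclusive means only one of the two criteria met; inactive means mean below 50 and not all replicates reaching 50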;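 further: 0% = plate neutral controls and 100% = maraviroc near 300 nM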
PGC1a acetyl inh – lowers PGC1a acetylation signal in U2OS cells; AlphaScreen anti-acetyl-lysine; with virally co-expressed GCN5 acetyltransferase; AID 651687; 0.17% of 350,000 active; inhibition, % at 15.6 µM;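 active means every replicate shows inhibition of at least 40%; inconclusive means mean inhibition at least 40% but some replicate below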;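 further: 0% = neutral control wells and 100% = positive control wells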
FGF22 binding – binders of recombinant human FGF22 by thermal shift; Q9HCT0; SYPRO orange fluorescence; percent of sucrose octasulfate shift, DMSO zero; activity (Tm shift, normalised), % at 9.99 µM; 1.5% of 340,000 active;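 active means mean Tm shift, scaled 0 neutral to 100 positive control, at about 1.3% or above, every replicate too, limit read from the data; inconclusive means no clear call, values can overlap the other calls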
Ecoli rRNA inh – inhibitors of bacterial rRNA selective over humanized ribosomes. 1.6% of 350,000 active. E. coli WT GFP vs humanized-ribosome RFP mutants, fluorescence, 24 h; stronger effect = lower value; DMSO median 0, no signal -100. GFP signal change (wild-type ribosome), % (concentration not given with the values);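 active means significant combined selectivity score with lowered wild-type GFP, culture density cut under 30%, mutant RFP and density less affected; inactive means any of these conditions unmet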
The depositor's hits bear a star; ? = inconclusive; . = no result shown; [ ] = another dose, or the depositor's remark.

SMILES | ERAP1 inh | Cneo AK release | HIV Env fusion | PGC1a acetyl inh | FGF22 binding | Ecoli rRNA inh
Cc1cc(C)cc(NC(=S)NC(=O)C2CC2)c1 | 0 | 17 | -46 | . | 0 | -14
Cc1ccc(-c2nc(CS(=O)(=O)CC(=O)N3CCCCCC3)c(C)o2)cc1 | 10 | 1 | 51* | . | 0 | -6
Cc1noc(C)c1-c1nnc(-c2ccc(OC(F)(F)F)cc2)o1 | . | . | -59 | . | 0 | 9
CCOC(=O)[C@]12CCC=C1N(Cc1ccccc1)C(=O)[C@H](CC(=O)NCCC(C)C)C2 | . | . | -3 | . | 0 | -24*
C[C@H]1CN([C@@H](C)CO)C(=O)Cc2cc(NC(=O)Nc3ccc(F)cc3)ccc2O[C@H]1CN(C)Cc1ccc(C(F)(F)F)cc1 | 0 | . | -15[16.7 µM] | 0 | 0 | -3
C[C@@H]1CN([C@H](C)CO)C(=O)c2cccc(NC(=O)c3ccncc3)c2O[C@H]1CN(C)Cc1ccc(Cl)c(Cl)c1 | -3 | 0 | 75*[16.7 µM] | -18 | -1 | -32
O=C(C1COc2ccccc2O1)N1CCOCC1 (stereo not given) | . | . | . | 14 | . | .
O=S(=O)(c1cccc(Br)c1)N1CCN(c2ncnc3scc(-c4ccccc4)c23)CC1 | -2 | 0 | 12 | -2 | 0 | 12
CCOCCCNCc1cccc(OCc2ccc(F)cc2)c1 | 7 | . | 9 | . | 0 | .
Cc1ccccc1C(=O)Nn1cnnc1 | -1 | 2 | -12 | -1 | 0 | 8
O=C(O)c1cc(NC(=O)c2ccc([N+](=O)[O-])cc2)cc(NC(=O)c2ccc([N+](=O)[O-])cc2)c1 | -2 | -3 | 17 | 1 | 0 | 4
CN1OC[C@@H]2CN(Cc3ccccc3)[C@H](c3ccc(-n4ccnc4)cc3)C[C@@H]21 | . | -2 | -15 | -9 | 0 | -32*
COc1cc2c(cc1OC)-c1onc(-c3ccc(OCCO)cc3)c1CCCN(CC(C)O)CC2 (stereo not given) | -1 | 12 | 3[16.7 µM] | 6 | 0 | .
COc1ccc(C(=O)NCc2c(C)oc(C)c2C(=O)O)cc1 | 0 | -1 | -2 | -6 | 0 | 10
COc1ccc(CNC(=O)CC2C(=O)NCCN2C2Cc3ccccc3C2)cc1 (stereo not given) | -3 | -1 | 61* | . | 0 | -2
Cn1nc(C(=O)N2CCN(c3ccccc3)CC2)c2c1-c1ccccc1S(=O)(=O)C2 | 1 | -1 | 19 | 12 | 0 | -11
COc1ccc(-c2cc(=O)oc3cc(OC(C)C(=O)NCc4ccccn4)ccc23)cc1 (stereo not given) | 2 | -5 | . | -12 | 49* | .
Cn1c(COc2ccccc2O)[n+](C)c2ccccc21 | -2 | 6 | 10 | -1 | 0 | 4
CCc1ccc(-c2nnn(CCC#N)n2)cc1 | 6 | -13 | 0 | 17 | 1 | -1
CCSC1=NCCN1C(=O)Cc1ccc(-c2ccccc2)cc1 | 0 | . | -5 | -9 | 0 | 2
COCC#Cc1cnc2c(c1)C(=O)N([C@H](C)CO)C[C@H](C)[C@H](CN(C)C(=O)C1CC1)O2 | -1 | 101* | -14[16.7 µM] | -1 | 0 | 7
C/C(=N\N1CCN(c2ccc(Cl)cc2)CC1)c1ccco1 | -8 | . | -10 | . | 0 | .
CCC(=O)N1C[C@H](O)COC[C@@H]2O[C@@H](CC(=O)NCc3ccccc3Cl)CC[C@H]21 | 1 | 117* | . | 6 | 0 | 2
Cc1ccc(NC(=S)Nc2cc(-c3ccccc3)[nH]n2)cc1Cl | -1 | 2 | 13 | . | 0 | -20*
Cn1nc(CC(=O)NCc2ccc(C(F)(F)F)cc2)c2ccccc2c1=O | . | -1 | 71* | -2 | . | .
SMILES | ERAP1 inh | Cneo AK release | HIV Env fusion | PGC1a acetyl inh | FGF22 binding | Ecoli rRNA inh
COc1ccc(/C=C/C(=O)Nc2ccc(-c3nnc4n3CCCCC4)cc2)c(OC)c1 | -3 | . | -14 | . | 1 | -20*
CN(C)S(=O)(=O)c1cccc(NC(=O)c2n[nH]c(=O)c3ccccc23)c1 | -2 | . | 26 | 12 | 0 | -26*
Cc1c(C(=O)NCCCN2CCOCC2)oc2ccc(S(=O)(=O)N3CCOCC3)cc12 | 4 | . | 9 | -8 | 43* | 14
CCCNC(=O)CCn1c(-c2ccc(C)cc2)cc(C(=O)OCC)c1C | . | 0 | -65 | -14 | . | .
Nc1ccc(C(=O)N/N=C\C=C\c2cccc([N+](=O)[O-])c2)cc1 | . | . | -12 | . | . | .
COC(=O)C1=CN(Cc2ccc(OC)c(OC)c2)C=C(C(=O)OC)C1c1cccc(O)c1 | -146 | 3 | -5 | 74* | 0 | -1
CCCOC(=O)c1ccc(NC(=O)c2ccccc2[N+](=O)[O-])cc1 | 3 | . | -13 | . | 43* | -24
COc1ccc(NS(=O)(=O)c2ccc(NC(=O)c3ccccc3)cc2)nn1 | -2 | . | 2 | 10 | 0 | -11
O=C(NCCc1ccccc1)C1CCC(Cn2c(=O)c3ccccc3n(Cc3cccc(F)c3)c2=O)CC1 (stereo not given) | . | . | 5 | . | . | .
COC(=O)CC1=C(c2ccc([N+](=O)[O-])cc2)CCC1=O | -2 | 0 | -23 | -13 | 0 | -19*
Cc1sc(NC(=O)c2ccccc2)c(C(c2ccccn2)N2CCN(CCO)CC2)c1C (stereo not given) | . | . | 3 | . | . | .
COc1ccc(N/N=C(\C#N)C(=O)NCCc2ccc(OC)c(OC)c2)cc1 | 7 | . | 1 | 7 | 0 | -38*
Cc1ccc(S(=O)(=O)N(C)C[C@@H]2Oc3c(NS(=O)(=O)c4ccc(F)cc4)cccc3C(=O)N([C@H](C)CO)C[C@@H]2C)cc1 | . | 12 | -12[16.7 µM] | 9 | 0 | -3
C[C@H]1CCCCO[C@@H](CN(C)C)[C@@H](C)CN([C@@H](C)CO)C(=O)c2cc(N(C)C)ccc2O1 | 1 | -1 | 17[16.7 µM] | 2 | -1 | 1
O=C(O)c1cccc(NC(=S)NC(NC(=O)c2ccccc2[N+](=O)[O-])C(Cl)(Cl)Cl)c1 (stereo not given) | -30 | . | 2 | . | 0 | .
C=CCn1c(SCC(=O)c2ccccc2)nnc1-c1ccc2c(c1)OCO2 | . | . | . | -26 | . | .
C=CCOC(=O)c1cn(CC)c2nc(C)ccc2c1=O | 9 | 1 | 14 | . | 0 | -25*
COc1ccc(NC(=O)N2CC(=O)N3[C@H](C2)[C@H](c2ccc(C#CCC4CCCC4)cc2)[C@@H]3CO)cc1 | -1 | . | . | -6 | . | 4
O=C(Nc1cccc(Cl)c1)C1C2C=CC3(O2)C1C(=O)N(CCN1CCCCC1)C3C(=O)NC1CCCCC1 (stereo not given) | -6 | -2 | 5 | 3 | 0 | 4
NC(=O)c1ccc(NC(=O)c2cncn2-c2ccccc2)cc1 | 7 | 5 | 3 | . | 0 | 5
COc1ccc(CC(=O)NNC(=O)CCC(=O)Nc2cc(C)ccc2C)cc1 | 1 | . | 13 | -9 | 44* | 12
O=C(NNC(=O)c1cc(-c2ccccc2)nc2ccccc12)Nc1cccc(Cl)c1 | . | -5 | . | 0 | . | .
CC1CCCCN1C(=O)CN(C)S(=O)(=O)c1cccc2nsnc12 (stereo not given) | 4 | 6 | -8 | 42* | 0 | 13
CCn1ncc(S(=O)(=O)NCc2ccccc2Cl)c1C | -2 | -1 | 8 | 5 | 0 | 10

Screening results deposited in PubChem BioAssay by Broad Institute.
